The values below come from ChEMBL document CHEMBL2010686, “Influence of the active compounds of Perilla frutescens leaves on lipid membranes” (J Nat Prod, 2012).

In data set [1] the test system is Lipid bilayer. The experiment in a line: Binding affinity to 1,2-dimyristoyl-sn-glycero-3-phosphocholine bilayer assessed as change in main phase transition temperature at low concentration by differential scanning calorimetry. The data set is classed as physicochemical. The method, boiled down: (§1)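 Differential scanning calorimetry on 15 mM multilamellar DMPC vesicles in 50 mM sodium phosphate (ionic strength 154 mM with NaCl, pH 7.5). Terpenoid added in MeOH (below 10 μL); the x = 0 control received 10 μL MeOH. Terpenoid mole fraction varied from 0 to 0.15. Main-transition Tm, pretransition temperature and transition enthalpy were read from the thermograms.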
Background: In DSC, transitions show as peaks or steps in heat flow.

For data set [2], the system named is Lipid bilayer. Put plainly: Binding affinity to 1,2-dimyristoyl-sn-glycero-3-phosphocholine bilayer assessed as decrease in main phase transition temperature at high concentration by differential scanning calorimetry (reference value: 24.4 deg C). The format is physicochemical. The method, boiled down: as §1
A short description of data set [3]: 1,2-dimyristoyl-sn-glycero-3-phosphocholine bilayer-water partition coefficient, K of the compound at 300 uM by isothermal titration calorimetry at 35 deg C. The conditions noted are these: DMPC vesicles/water. The data set is classed as physicochemical. Put shortly: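 DMPC vesicles hydrated in 50 mM sodium phosphate (ionic strength 154 mM with NaCl, pH 7.5), extruded at 35 °C through 100 nm filters. Lipid suspension (1–20 mM) injected in small aliquots into ~300 μM terpenoid in the ITC cell (1.409 mL). Integrated heats per injection fitted with a dilution-heat term to give K and ΔH. ΔG0 = −RTln(55.5K). ΔCP from linear regression of ΔH versus temperature.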
(In general: In ITC the heat of successive injections is recorded.)

Data set [4] deals with Lipid bilayer. The experiment in a line: Binding affinity to Me-5-DSA labelled 1,2-dimyristoyl-sn-glycero-3-phosphocholine bilayer containing assessed as change in membrane fluidity by electron paramagnetic resonance spectroscopy. Put shortly: (§2)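 DMPC membranes carrying a spin label, either pure or with terpenoid at 15 mol % (Me-5-DSA also over a concentration series). Samples held in hematocrit tubes and equilibrated 10 min at 35 °C. X-band spectra (~9.4 GHz, ~2 mW, 100 kHz modulation, 1 G amplitude), usually five scans summed. Order parameter from hyperfine splittings. Rotational correlation times from central-line width and line heights as a fluidity measure.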

Data set [5] concerns Lipid bilayer. The experiment in a line: Binding affinity to Me-16-DSA labelled 1,2-dimyristoyl-sn-glycero-3-phosphocholine bilayer containing assessed as change in membrane fluidity by electron paramagnetic resonance spectroscopy. The method, boiled down: as §2
The test system of data set [6] is Lipid bilayer. Put plainly: Binding affinity to 5-DSA labelled 1,2-dimyristoyl-sn-glycero-3-phosphocholine bilayer containing assessed as change in membrane fluidity by electron paramagnetic resonance spectroscopy. The method, boiled down:
as §2

Data set [7] concerns Lipid bilayer. Put plainly: Binding affinity to CSL labelled 1,2-dimyristoyl-sn-glycero-3-phosphocholine bilayer containing assessed as change in membrane fluidity by electron paramagnetic resonance spectroscopy. Put shortly:
as §2

In data set [8] the test system is Lipid bilayer. Put plainly: Binding affinity to 1,2-dimyristoyl-sn-glycero-3-phosphocholine bilayer assessed as increase in pre-transition temperature at low concentration by differential scanning calorimetry (reference value: 12.7 deg C). The data set is classed as physicochemical. Put shortly:
as §1

Activity calls are given as the source filed them. The rule behind the calls is not given here.

Turning to `C=C(C)C1CC=C(C=O)CC1` (stereo not drawn) [PERILLALDEHYDE], the Activity result in the data set on Lipid bilayer [1] is reported as “Not Active”. Moreover, the T in the data set on Lipid bilayer [2] stood at 19.4 °C. Moreover, the Ko in data set [3] stood at 215 M⁻¹. Besides, the result in the data set with Lipid bilayer [4], in the data set with Lipid bilayer [5], in the data set with Lipid bilayer [6] and in the data set on Lipid bilayer [7] was inactive.
Consider `C=C(C)[C@@H]1CC=C(C(=O)O)CC1` [PERILLIC ACID], for which the Activity result in data set [3] was “Not Active”.
As to `C=C(C)[C@H]1CC=C(C)CC1` [D-LIMONENE], in the data set with Lipid bilayer [1], the Activity entry is “Not Active”. The results for the T with Lipid bilayer [2] and in the data set on Lipid bilayer [8] were 16.3 °C and 14.5 °C, respectively. The Ko in data set [3] is 10900 M⁻¹. For the same compound, the result with Lipid bilayer [4], in the data set with Lipid bilayer [5], in the data set on Lipid bilayer [6] and with Lipid bilayer [7] was inactive.
On to `C=C(C)[C@@H]1CC=C(CO)CC1` [PERILLYL ALCOHOL], for which the Activity result in the data set on Lipid bilayer [1] is “Not Active”. Further, in the data set on Lipid bilayer [2], the T was determined as 19.4 °C. Also, in data set [3], the Ko came out at 305 M⁻¹. For the same compound, the outcome with Lipid bilayer [4], in the data set with Lipid bilayer [5], in the data set with Lipid bilayer [6] and with Lipid bilayer [7] was inactive.
